Experiment [1] deals with T1, Pituitary adenylate cyclase-activating polypeptide type I receptor (Homo sapiens, UniProt P41586). The experiment can be described thus: Agonist activity at human recombinant PAC1 receptor expressed in CHO cells assessed as PACAP38-induced calcium mobilization by FLIPR assay. It counts as functional, cell-based. An outline of the steps:
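CHO cells stably expressing recombinant human PAC1, plated 24 h before assay, loaded with fluo-4 AM for 60 min at 37 °C in the dark, then rinsed into HBSS for 15 min at 37 °C. EC50 and efficacy came from nonlinear regression; 4-10 independent assays in duplicate.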
(A change in cytosolic calcium serves as a functional read-out for many receptors and channels.)
Target sequence in this assay (P41586 whole entry): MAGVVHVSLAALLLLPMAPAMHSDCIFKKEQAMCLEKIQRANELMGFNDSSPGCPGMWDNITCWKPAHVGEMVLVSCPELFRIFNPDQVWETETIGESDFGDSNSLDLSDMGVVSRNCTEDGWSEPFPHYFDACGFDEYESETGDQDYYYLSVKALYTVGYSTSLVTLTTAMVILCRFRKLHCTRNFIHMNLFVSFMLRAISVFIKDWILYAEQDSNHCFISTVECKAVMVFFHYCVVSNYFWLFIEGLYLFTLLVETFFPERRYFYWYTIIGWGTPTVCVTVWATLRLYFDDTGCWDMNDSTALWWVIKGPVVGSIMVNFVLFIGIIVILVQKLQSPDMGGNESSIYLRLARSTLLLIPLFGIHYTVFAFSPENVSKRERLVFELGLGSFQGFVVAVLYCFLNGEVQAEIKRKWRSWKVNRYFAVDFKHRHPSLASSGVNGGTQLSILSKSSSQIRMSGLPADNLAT

Experiment [2] addresses T1, Pituitary adenylate cyclase-activating polypeptide type I receptor. The experiment can be described thus: Displacement of [125I]Ac-PACAP27 from human recombinant PAC1 receptor expressed in CHO cells by gamma- counter. It counts as cell-based. For orientation: Displacement assays read how much labelled ligand stays bound in the presence of the test substance.
Target sequence in this assay (P41586 whole entry): as above
Experiment [3] has the same target. The experiment can be described thus: Agonist activity at human recombinant PAC1 receptor expressed in CHO cells assessed as PACAP38-induced calcium mobilization by FLIPR assay relative to PACAP38. In kind it is functional, cell-based. The procedure, abridged:
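CHO cells stably expressing recombinant human PAC1, plated 24 h before assay, loaded with fluo-4 AM for 60 min at 37 °C in the dark, then rinsed into HBSS for 15 min at 37 °C. Peptide was added 18 s into a 150 s read (ex 480/em 525 nm), at final concentrations of 1 × 10-12 to 1 × 10^-5 M. Response was normalised to 1 × 10^-5 M PACAP38 on each plate. EC50 and efficacy came from nonlinear regression; 4-10 independent assays in duplicate.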
Target sequence in this assay (P41586 21-468 limits assumed): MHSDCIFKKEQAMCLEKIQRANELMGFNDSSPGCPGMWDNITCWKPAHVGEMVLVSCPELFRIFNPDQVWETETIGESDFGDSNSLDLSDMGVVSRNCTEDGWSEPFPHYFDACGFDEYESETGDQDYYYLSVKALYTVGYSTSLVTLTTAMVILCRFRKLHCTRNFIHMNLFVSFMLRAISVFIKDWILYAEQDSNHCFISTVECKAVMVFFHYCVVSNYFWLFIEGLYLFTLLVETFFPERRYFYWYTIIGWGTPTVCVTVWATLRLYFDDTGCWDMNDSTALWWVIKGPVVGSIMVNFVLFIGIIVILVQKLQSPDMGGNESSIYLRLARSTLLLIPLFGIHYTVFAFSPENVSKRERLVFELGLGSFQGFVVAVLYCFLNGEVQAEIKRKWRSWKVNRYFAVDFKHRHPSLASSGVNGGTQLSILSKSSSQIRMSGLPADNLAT

Results on 3 compounds are retold here after ChEMBL document CHEMBL1138520, “Molecular and conformational determinants of pituitary adenylate cyclase-activating polypeptide (PACAP) for activation of the PAC1 receptor” (J Med Chem, 2009).

The EC50 is the concentration needed to bring the measured effect to its halfway point. For orientation: IC50 means the concentration that gives 50% inhibition. As for `CC[C@H](C)[C@H](NC(=O)CNC(=O)[C@H](CC(=O)O)NC(=O)[C@H](CO)NC(=O)[C@@H](N)Cc1cncn1C)C(=O)N[C@@H](Cc1ccccc1)C(=O)N[C@H](C(=O)N[C@@H](CC(=O)O)C(=O)N[C@@H](CO)C(=O)N[C@@H](Cc1ccc(O)cc1)C(=O)N[C@@H](CO)C(=O)N[C@@H](CCCN=C(N)N)C(=O)N[C@@H](Cc1ccc(O)cc1)C(=O)N[C@@H](CCCN=C(N)N)C(=O)N[C@@H](CCCCN)C(=O)N[C@@H](CCC(N)=O)C(=O)N[C@@H](CCSC)C(=O)N[C@@H](C)C(=O)N[C@H](C(=O)N[C@@H](CCCCN)C(=O)N[C@@H](CCCCN)C(=O)N[C@@H](Cc1ccc(O)cc1)C(=O)N[C@@H](CC(C)C)C(=O)N[C@@H](C)C(=O)N[C@@H](C)C(=O)N[C@H](C(=O)N[C@@H](CC(C)C)C(=O)NCC(=O)N[C@@H](CCCCN)C(=O)N[C@@H](CCCN=C(N)N)C(=O)N[C@@H](Cc1ccc(O)cc1)C(=O)N[C@@H](CCCCN)C(=O)N[C@@H](CCC(N)=O)C(=O)N[C@@H](CCCN=C(N)N)C(=O)N[C@H](C(=O)N[C@@H](CCCCN)C(=O)N[C@@H](CC(N)=O)C(=O)N[C@@H](CCCCN)C(N)=O)C(C)C)C(C)C)C(C)C)[C@@H](C)O`, in experiment [1], the EC50 came out at 2.4 nM. Further, the IC50 in experiment [2] worked out at 7.5 nM.
For `CC[C@H](C)[C@H](NC(=O)CNC(=O)[C@H](CC(=O)O)NC(=O)[C@H](CO)NC(=O)[C@@H](N)Cc1cn(C)cn1)C(=O)N[C@@H](Cc1ccccc1)C(=O)N[C@H](C(=O)N[C@@H](CC(=O)O)C(=O)N[C@@H](CO)C(=O)N[C@@H](Cc1ccc(O)cc1)C(=O)N[C@@H](CO)C(=O)N[C@@H](CCCN=C(N)N)C(=O)N[C@@H](Cc1ccc(O)cc1)C(=O)N[C@@H](CCCN=C(N)N)C(=O)N[C@@H](CCCCN)C(=O)N[C@@H](CCC(N)=O)C(=O)N[C@@H](CCSC)C(=O)N[C@@H](C)C(=O)N[C@H](C(=O)N[C@@H](CCCCN)C(=O)N[C@@H](CCCCN)C(=O)N[C@@H](Cc1ccc(O)cc1)C(=O)N[C@@H](CC(C)C)C(=O)N[C@@H](C)C(=O)N[C@@H](C)C(=O)N[C@H](C(=O)N[C@@H](CC(C)C)C(N)=O)C(C)C)C(C)C)[C@@H](C)O`, in experiment [1], the half-maximal effective concentration (EC50) worked out at 389 nM. Further, the IC50 in experiment [2] amounted to 21.6 nM.
As usually defined, the Emax is the greatest response seen or fitted, relative to the assay's reference. For the compound `CC[C@H](C)[C@H](NC(=O)CNC(=O)[C@H](CC(=O)O)NC(=O)[C@H](CO)NC(=O)[C@@H](N)Cc1cnc[nH]1)C(=O)N[C@@H](Cc1ccccc1)C(=O)N[C@H](C(=O)N[C@@H](CC(=O)O)C(=O)N[C@@H](CO)C(=O)N[C@@H](Cc1ccc(O)cc1)C(=O)N[C@@H](CO)C(=O)N[C@@H](CCCNC(=N)N)C(=O)N[C@@H](Cc1ccc(O)cc1)C(=O)N[C@@H](CCCNC(=N)N)C(=O)N[C@@H](CCCCN)C(=O)N[C@@H](CCC(N)=O)C(=O)N[C@@H](CCSC)C(=O)N[C@@H](C)C(=O)N[C@H](C(=O)N[C@@H](CCCCN)C(=O)N[C@@H](CCCCN)C(=O)N[C@@H](Cc1ccc(O)cc1)C(=O)N[C@@H](CC(C)C)C(=O)N[C@@H](C)C(=O)N[C@@H](C)C(=O)N[C@H](C(=O)N[C@@H](CC(C)C)C(=O)NCC(=O)N[C@@H](CCCCN)C(=O)N[C@@H](CCCNC(=N)N)C(=O)N[C@@H](Cc1ccc(O)cc1)C(=O)N[C@@H](CCCCN)C(=O)N[C@@H](CCC(N)=O)C(=O)N[C@@H](CCCNC(=N)N)C(=O)N[C@H](C(=O)N[C@@H](CCCCN)C(=O)N[C@@H](CC(N)=O)C(=O)N[C@@H](CCCCN)C(N)=O)C(C)C)C(C)C)C(C)C)[C@@H](C)O`, the maximum response (Emax) in experiment [3] was determined as 100%.
